Source: ChEMBL document CHEMBL2046293, “Design, synthesis, and biological evaluation of conformationally constrained analogues of naphthol AS-E as inhibitors of CREB-mediated gene transcription” (J Med Chem, 2012)
pIC50: −log10 of the molar value.

Tests used:
[1] = Inhibition of CREB kinase-inducible domain/CREB binding protein KID-interacting domain interaction after 20 to 24 hrs by luciferase reporter gene assay
[2] = Inhibition of CREB expressed in HEK293T cells assessed as inhibition of forskolin-stimulated CRE transcription incubated for 30 mins prior to forskolin-stimulation measured after 4.5 hrs by luciferase reporter gene assay; assay type: cell-based; conditions: HEK-293T
How it was run: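 HEK293T cells transfected with pCRE-RLuc (Lipofectamine 2000), replated after 3 h at 1-2 × 10^4 cells/well and attached overnight. Compounds at various concentrations added 30 min before forskolin (10 μM final), then 4.5 h at 37 °C. Lysate Renilla luciferase read with benzyl-coelenterazine (pH 7.4, 10 μg/mL), normalized to Bradford-dye protein (RLU/μg). IC50 from non-linear regression.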

`O=c1oc2cc3ccccc3cc2c(=O)n1-c1ccc(Cl)cc1` showed a pIC50 [1] of less than 4.30 and a pIC50 [2] of 4.51.
`O=c1[nH]c2cc3ccccc3cc2c(=O)n1-c1ccc(Cl)cc1` gave a pIC50 [1] of less than 4.30 and a pIC50 [2] of less than 4.30.
Work on `Clc1ccc(Nc2noc3cc4ccccc4cc23)cc1` yielded a pIC50 [1] of less than 4.30 and a pIC50 [2] of 4.61.
Work on `Clc1ccc(Nc2n[nH]c3cc4ccccc4cc23)cc1` yielded a pIC50 [1] of 5.06 and a pIC50 [2] of 5.32.
Work on `Cn1nc(Nc2ccc(Cl)cc2)c2cc3ccccc3cc21` yielded a pIC50 [1] of 5.28 and a pIC50 [2] of less than 4.30.
`Clc1ccc(Nc2ncnc3cc4ccccc4cc23)cc1` showed a pIC50 [1] of 5.02 and a pIC50 [2] of 4.72.
In the case of `O=C(Nc1ccc(Cl)cc1)c1cc2ccccc2cc1O`, the pIC50 [1] was 5.54 and the pIC50 [2] was 5.64.
